# WT yeast gro inh = growth inhibition of WT strain, primary screen, mitochondrial fusion inhibitor project, WT and mutant strains, chemical genetic. mitochondrial fusion phenotypic screen. inhibition, % at 10 µM. hit rate 2.1% among 190,000. AID 1362, 2008; in the data active = inhibition above about 58%; tested in S. cerevisiae
# Lmaj promast = Leishmania major promastigote growth inhibition, primary screen; Leishmania major promastigotes, resazurin fluorescence viability; inhibition, % at 10 µM; hit rate 9% among 200,000; AID 1063, 2008; in the data active = inhibition above about 50%;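 note: promastigotes grown with compound for 44 hours at 28 °C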
# PMI act satM6P = human PMI activators, high substrate, primary screen, biochemical, fluorescence intensity, near-saturating mannose 6-phosphate | coupled PMI enzyme assay, resazurin fluorescence, 20 min; hits give high values; 1 = untreated enzyme, 0 = substrate-free blank | Mannose-6-phosphate isomerase (Homo sapiens), P34949 | activation factor at 20 µM | hit rate 0.34% among 190,000;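 active = activation factor of 2 or more at 20 µM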
# Target sequence (P34949 whole entry, looked up): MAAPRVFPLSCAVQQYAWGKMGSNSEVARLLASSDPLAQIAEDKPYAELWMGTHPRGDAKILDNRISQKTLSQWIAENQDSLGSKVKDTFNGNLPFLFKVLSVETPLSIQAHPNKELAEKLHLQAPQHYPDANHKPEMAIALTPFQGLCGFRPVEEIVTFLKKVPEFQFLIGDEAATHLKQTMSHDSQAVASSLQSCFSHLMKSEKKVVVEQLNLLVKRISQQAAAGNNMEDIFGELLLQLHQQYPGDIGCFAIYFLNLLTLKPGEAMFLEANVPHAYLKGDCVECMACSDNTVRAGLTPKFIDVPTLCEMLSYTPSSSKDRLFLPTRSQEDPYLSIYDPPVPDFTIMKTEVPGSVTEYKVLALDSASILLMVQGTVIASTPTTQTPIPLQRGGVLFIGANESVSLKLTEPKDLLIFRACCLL
#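 Test system: human PMI in coupled enzyme assay; Input: PMI at 15 ng/mL final; Medium: HEPES buffer, pH 7.4; Schedule: 20 min incubation at room temperature; Technique: resorufin fluorescence at Ex 544/Em 590 nm; Compound: 20 µM single dose; Probe or stimulus: Near-saturating mannose-6-phosphate, 1.0 mM.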
# Rad51 HR inh = human RAD51 strand exchange inhibitors, primary screen, biochemical, fluorescence; DNA repair protein RAD51 homolog 1 (Homo sapiens), Q06609; hRad51 DNA strand exchange, fluorescence dequenching; inhibition, % at 10 µM; hit rate 0.085% among 200,000;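 active = inhibition above 40% at the single screening dose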;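 note: 0% = DMSO control wells and 100% = blanks with heterologous ssDNA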
#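 Material: hRad51 filaments on single-stranded DNA; Reagent: Donor/quencher-labelled 47-bp dsDNA substrate; Compound: 10 µM final, single point; Schedule: 37 °C 15-min filament assembly, 30-min compound preincubation, 15-min exchange; Technique: FRET fluorescence, excitation 485 nm, emission 520 nm; Benchmarks: control wells and blank wells on each plate.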
# m-calpain inh = inhibitors of pig calpain II, primary screen, biochemical, fluorogenic peptide substrate, 1536-well; purified calpain II, 30 min; inhibition, % at 16 µM; hit rate 0.37% among 220,000; AID 1236, 2008;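 active = inhibition above about 50%, limit read from the data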
# PMI activator = activators of human PMI, primary screen, biochemical, fluorescence intensity, near-Km mannose 6-phosphate | Mannose-6-phosphate isomerase (Homo sapiens), P34949 | purified human PMI, coupled resazurin fluorescence, 20 min; hits give high values; 1 = vehicle control, 0 substrate-free wells | activation factor at 20 µM | hit rate 0.005% among 190,000;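 active = activation factor of 2 or more at 20 µM, relative to plate controls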
# The depositor's hits bear a star; i = inactive; nt = no result shown. Only some compounds are listed: those with a hit (about 9.8% of all), similar ones and a draw of the others.
SMILES,WT yeast gro inh,Lmaj promast,PMI act satM6P,Rad51 HR inh,m-calpain inh,PMI activator
CC(O)CNC(=O)C1CCN(Cc2ccc(OCc3ccccc3)cc2)CC1 (stereo not drawn),-3,91*,0.9,-12,17,0.9
C1CCN(c2c3c(nc4nnnn24)CCCC3)CC1,-14,-1,1,-9,7,0.9
COc1cccc(CN(Cc2cccnc2)S(=O)(=O)c2ccc(-n3cnnn3)c(C)c2)c1OC,-7,98*,1,0,-23,0.9
Cc1ccc(S(=O)(=O)Nc2cc3c(C(=O)Nc4ccccc4)c(C)oc3c3ccccc23)cc1,27,61*,0.6,-17,-34,0.8
COc1ccc(OC)c(NC(=O)CSc2nncc3ccc(OC)c(OC)c23)c1,nt,nt,nt,9,7,nt
O=C(Cc1cccs1)NCc1cccc(F)c1,5,-1,1,nt,16,1.1
O=C(Nc1ccc(F)cc1)/C(Cl)=C/c1ccccc1,7,-5,0.9,8,-4,0.9
Cc1ccc(N2CCN(CC(O)COc3cccc(C)c3)CC2)cc1 (stereo not drawn),nt,nt,nt,13,3,nt
CC1=C(C(=O)OCc2ccccc2)C(c2ccc(Cl)cc2Cl)NC(=O)N1CCCC(=O)O (stereo not drawn),-9,-8,1,-10,-34,1
CC(C)(C)NC(=O)C(c1ccncc1)N(Cc1ccc(F)cc1)C(=O)c1ccc(-c2ccccc2)[nH]1 (stereo not drawn),30,99*,1,-34,-51,0.9
Cc1ccc(CN(C(=O)CNC(=O)c2cccs2)C(C(=O)NCC2CCCO2)c2ccccc2)cc1 (stereo not drawn),9,-4,1,-1,-2,1
CCCCN(CC)CCCNC(=O)c1cn(CC)c2ccc(S(=O)(=O)N3CCc4ccccc4C3)cc2c1=O,4,98*,1,-58,-18,1.1
CSc1ccc(C(=S)N2CCN(C)CC2)cc1,-10,94*,0.8,-5,-21,0.9
COc1ccc(-c2nc3c(n2O)CCCC3=O)cc1OC,60*,9,0.9,10,-242,1
CCN(CC)S(=O)(=O)c1ccc(N2CCOCC2)c(NC(=O)C(C)(C)C)c1,nt,nt,nt,3,-7,nt
Cc1ccc(-c2nnc(SCc3ccccc3F)o2)cc1,60*,-10,0.9,8,0,0.8
O=C(NN1C(=O)C2C3c4ccccc4C(c4ccccc43)C2C1=O)c1ccc(Cl)cc1 (stereo not drawn),17,72*,0.8,-4,24,0.7
Cc1cccc(NC(=O)CN2C(=S)NC(C)(C)CC2C)c1 (stereo not drawn),2,54*,1,-1,1,0.9
CC(C)=CCCC(C)CN1CCC(N2CCC(C(=O)N3CCCC3)CC2)CC1 (stereo not drawn),6,73*,1,12,2,0.9
CN(c1ccccc1)S(=O)(=O)c1ccc(Cl)nc1,17,-2,1.1,-9,13,1.2
COc1ccc(N2CCN(CC(=O)c3c[nH]c4ccccc34)CC2)cc1,nt,nt,nt,0,0,nt
Cc1ccccc1N(CC(=O)NCCc1ccccc1)C(=O)c1ccc(N2CCCC2)nc1,21,61*,0.9,-6,-7,1
CC(=O)C1CCN(Cc2ccccc2)CC1,-3,31,0.9,0,21,1
O=C(c1ccccc1Sc1ccccc1[N+](=O)[O-])N1CCCCC1,17,6,1.1,nt,12,1
CC(CC(=O)NCC1CCCO1)c1ccccc1 (stereo not drawn),-17,-11,1.1,3,-16,1
SMILES,WT yeast gro inh,Lmaj promast,PMI act satM6P,Rad51 HR inh,m-calpain inh,PMI activator
NCCc1c(-c2ccccc2)n(-c2ccccc2)c2ccccc12,87*,101*,1,-2,-41,1
CCOC(=O)N1CCC(n2c(SCC(=O)NCCc3ccc(S(N)(=O)=O)cc3)nc3ccccc3c2=O)CC1,-1,23,1.1,-20,-13,1.2
Oc1ccc(/C=N/Nc2cc(N3CCCC3)nc(N3CCCC3)n2)cc1,63*,13,0.4,-4,-68,0.7
O=C(CC1S/C(=N/N=C/c2cccs2)NC1=O)Nc1ccccc1F (stereo not drawn),-2,23,1,2,10,1
O=C(/C=C/c1cccc(Cl)c1)c1nc2ccccc2[nH]1,8,100*,0.9,4,-16,0.9
Cc1noc(C)c1COC(=O)[C@H](C)NS(=O)(=O)c1ccc(Cl)c(Cl)c1,3,73*,1,9,18,1
CCOc1ccccc1N1C(=O)CC(Sc2n[nH]c(-c3ccccc3)n2)C1=O (stereo not drawn),-9,-4,1,-5,-23,0.6
COc1ccc(/C=N\NC(=S)SCN2C(=O)C3CCC(C)(C2=O)C3(C)C)cc1 (stereo not drawn),51,5,nt,6,32,nt
CCCNC(=O)CN1C(=O)NC(Cc2c[nH]c3ccccc23)C1=O (stereo not drawn),-9,7,1.2,-1,-19,1.2
COc1cc(C2NC(=O)NC3=C2C(=O)OC3)cc(OC)c1OC (stereo not drawn),nt,nt,nt,6,-29,nt
CC(NC(=S)NCCc1ccccc1)C(c1cccs1)N1CCN(Cc2ccccc2)CC1 (stereo not drawn),21,97*,1,9,5,1
O=Cc1ccc(-c2ccc([N+](=O)[O-])cc2Cl)o1,13,60*,0.9,-6,46,1.1
Cc1ccccc1Oc1nnc(-c2cccs2)c2ccccc12,9,45,0.9,-9,2,0.9
Cc1ccc(OCC(O)CNCc2ccccc2)cc1C (stereo not drawn),nt,nt,nt,5,-11,nt
CC(=O)c1ccc(OCC(=O)c2ccc(-c3ccccc3)cc2)cc1,17,60*,0.9,5,16,0.9
O=c1c2ccccc2nc(/C=C/c2cccc([N+](=O)[O-])c2)n1CCCO,nt,21,nt,-3,nt,nt
Clc1ccc(C2=Nn3c(nnc3-c3n[nH]c4c3CCC4)SC2)cc1,29,58*,0.9,-1,7,0.9
Cn1cc(Cl)c(C(=O)Nc2cnn(Cc3ccc(F)cc3)c2)n1,12,99*,1,nt,9,1.1
Fc1ccccc1-c1ccc(/C=N/Nc2nc3ccccc3[nH]2)o1,85,97*,1.3,5,-10,1.2
CCOc1ccc(-c2nn(-c3ccccc3)cc2/C=C2\SC(=S)N(Cc3ccco3)C2=O)cc1,-10,-6,1,-1,-50,1
